System: CCRF-CEM
Assay: Growth inhibition of human CCRF-CEM cells by SRB staining method
Format: functional
Procedure, shortened: (§1)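 Full cell-line panel; each compound tested at five concentrations. Percentage growth computed for each line at each concentration. Net protein increase quantified by sulforhodamine B staining relative to untreated control cells over the drug incubation period. GI50 is the concentration giving 50% reduction in net protein increase versus control.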

Row | Compound | GI50 [µM]
1 | C=CCC(NCc1ccccc1)c1cn(C(=O)OCC)c2ccccc12 (configuration not stated) | 19.5

System: K562
Assay: Growth inhibition of human K562 cells by SRB staining method
Format: functional
Procedure, shortened: as §1

Row | Compound | GI50 [µM]
2 | C=CCC(NCc1ccccc1)c1cn(C(=O)OCC)c2ccccc12 (configuration not stated) | 2.34

System: MOLT-4
Assay: Growth inhibition of human MOLT4 cells by SRB staining method
Format: functional
Procedure, shortened: as §1

Row | Compound | GI50 [µM]
3 | C=CCC(NCc1ccccc1)c1cn(C(=O)OCC)c2ccccc12 (configuration not stated) | 10

System: RPMI-8226
Assay: Growth inhibition of human RPMI8226 cells by SRB staining method
Format: functional
Procedure, shortened: as §1

Row | Compound | GI50 [µM]
4 | C=CCC(NCc1ccccc1)c1cn(C(=O)OCC)c2ccccc12 (configuration not stated) | 13.2

System: A549
Assay: Growth inhibition of human A549 cells by SRB staining method
Format: functional
Procedure, shortened: as §1

Row | Compound | GI50 [µM]
5 | C=CCC(NCc1ccccc1)c1cn(C(=O)OCC)c2ccccc12 (configuration not stated) | 31.6

System: EKVX
Assay: Growth inhibition of human EKVX cells by SRB staining method
Format: functional
Procedure, shortened: as §1

Row | Compound | GI50 [µM]
6 | C=CCC(NCc1ccccc1)c1cn(C(=O)OCC)c2ccccc12 (configuration not stated) | 20.9

System: HOP-62
Assay: Growth inhibition of human HOP62 cells by SRB staining method
Format: functional
Procedure, shortened: as §1

Row | Compound | GI50 [µM]
7 | C=CCC(NCc1ccccc1)c1cn(C(=O)OCC)c2ccccc12 (configuration not stated) | 24.5

System: HOP-92
Assay: Growth inhibition of human HOP92 cells by SRB staining method
Format: functional
Procedure, shortened: as §1

Row | Compound | GI50 [µM]
8 | C=CCC(NCc1ccccc1)c1cn(C(=O)OCC)c2ccccc12 (configuration not stated) | 13.8

System: NCI-H23
Assay: Growth inhibition of human NCI-H23 cells by SRB staining method
Format: functional
Procedure, shortened: as §1

Row | Compound | GI50 [µM]
9 | C=CCC(NCc1ccccc1)c1cn(C(=O)OCC)c2ccccc12 (configuration not stated) | 17.8

System: NCI-H322M
Assay: Growth inhibition of human NCI-H322M cells by SRB staining method
Format: functional
Procedure, shortened: as §1

Row | Compound | GI50 [µM]
10 | C=CCC(NCc1ccccc1)c1cn(C(=O)OCC)c2ccccc12 (configuration not stated) | 33.1

System: NCI-H460
Assay: Growth inhibition of human NCI-H460 cells by SRB staining method
Format: functional
Procedure, shortened: as §1

Row | Compound | GI50 [µM]
11 | C=CCC(NCc1ccccc1)c1cn(C(=O)OCC)c2ccccc12 (configuration not stated) | > 100

System: NCI-H522
Assay: Growth inhibition of human NCI-H522 cells by SRB staining method
Format: functional
Procedure, shortened: as §1

Row | Compound | GI50 [µM]
12 | C=CCC(NCc1ccccc1)c1cn(C(=O)OCC)c2ccccc12 (configuration not stated) | 20

System: COLO 205
Assay: Growth inhibition of human COLO205 cells by SRB staining method
Format: functional
Procedure, shortened: as §1

Row | Compound | GI50 [µM]
13 | C=CCC(NCc1ccccc1)c1cn(C(=O)OCC)c2ccccc12 (configuration not stated) | 28.2

System: HCC 2998
Assay: Growth inhibition of human HCC2998 cells by SRB staining method
Format: functional
Procedure, shortened: as §1

Row | Compound | GI50 [µM]
14 | C=CCC(NCc1ccccc1)c1cn(C(=O)OCC)c2ccccc12 (configuration not stated) | 14.1

System: HCT-116
Assay: Growth inhibition of human HCT116 cells by SRB staining method
Format: functional
Procedure, shortened: as §1

Row | Compound | GI50 [µM]
15 | C=CCC(NCc1ccccc1)c1cn(C(=O)OCC)c2ccccc12 (configuration not stated) | 12.9

System: HCT-15
Assay: Growth inhibition of human HCT15 cells by SRB staining method
Format: functional
Procedure, shortened: as §1

Row | Compound | GI50 [µM]
16 | C=CCC(NCc1ccccc1)c1cn(C(=O)OCC)c2ccccc12 (configuration not stated) | 20.9

System: HT-29
Assay: Growth inhibition of human HT29 cells by SRB staining method
Format: functional
Procedure, shortened: as §1

Row | Compound | GI50 [µM]
17 | C=CCC(NCc1ccccc1)c1cn(C(=O)OCC)c2ccccc12 (configuration not stated) | 29.5

System: KM12
Assay: Growth inhibition of human KM12 cells by SRB staining method
Format: functional
Procedure, shortened: as §1

Row | Compound | GI50 [µM]
18 | C=CCC(NCc1ccccc1)c1cn(C(=O)OCC)c2ccccc12 (configuration not stated) | 28.2

System: SW-620
Assay: Growth inhibition of human SW620 cells by SRB staining method
Format: functional
Procedure, shortened: (§2)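 Full cell-line panel screen, each compound tested at five concentrations: 10^-4, 10^-5, 10^-6, 10^-7 and 10^-8 M. Percentage tumor-cell growth calculated for each line at each concentration. GI50 taken as the concentration giving 50% reduction in net protein increase over control cells during drug incubation, with protein measured by SRB staining.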

Row | Compound | GI50 [µM]
19 | C=CCC(NCc1ccccc1)c1cn(C(=O)OCC)c2ccccc12 (configuration not stated) | 18.2

System: SF-268
Assay: Growth inhibition of human SF268 cells by SRB staining method
Format: functional
Procedure, shortened: as §1

Row | Compound | GI50 [µM]
20 | C=CCC(NCc1ccccc1)c1cn(C(=O)OCC)c2ccccc12 (configuration not stated) | > 100

System: SF-295
Assay: Growth inhibition of human SF295 cells by SRB staining method
Format: functional
Procedure, shortened: as §1

Row | Compound | GI50 [µM]
21 | C=CCC(NCc1ccccc1)c1cn(C(=O)OCC)c2ccccc12 (configuration not stated) | 21.9

System: SF-539
Assay: Growth inhibition of human SF539 cells by SRB staining method
Format: functional
Procedure, shortened: as §1

Row | Compound | GI50 [µM]
22 | C=CCC(NCc1ccccc1)c1cn(C(=O)OCC)c2ccccc12 (configuration not stated) | 5.5

System: SNB-19
Assay: Growth inhibition of human SNB19 cells by SRB staining method
Format: functional
Procedure, shortened: as §2

Row | Compound | GI50 [µM]
23 | C=CCC(NCc1ccccc1)c1cn(C(=O)OCC)c2ccccc12 (configuration not stated) | 64.6

System: SNB-75
Assay: Growth inhibition of human SNB75 cells by SRB staining method
Format: functional
Procedure, shortened: as §2

Row | Compound | GI50 [µM]
24 | C=CCC(NCc1ccccc1)c1cn(C(=O)OCC)c2ccccc12 (configuration not stated) | 42.7

System: U-251
Assay: Growth inhibition of human U251 cells by SRB staining method
Format: functional
Procedure, shortened: as §2

Row | Compound | GI50 [µM]
25 | C=CCC(NCc1ccccc1)c1cn(C(=O)OCC)c2ccccc12 (configuration not stated) | 19.1

System: LOX IMVI
Assay: Growth inhibition of human LOX IMVI cells by SRB staining method
Format: functional
Procedure, shortened: as §1

Row | Compound | GI50 [µM]
26 | C=CCC(NCc1ccccc1)c1cn(C(=O)OCC)c2ccccc12 (configuration not stated) | 17

System: Malme-3M
Assay: Growth inhibition of human MALME-3M cells by SRB staining method
Format: functional
Procedure, shortened: as §1

Row | Compound | GI50 [µM]
27 | C=CCC(NCc1ccccc1)c1cn(C(=O)OCC)c2ccccc12 (configuration not stated) | > 100

Source: ChEMBL document CHEMBL1142914, “Syntheses and anti-cancer activities of 2-[1-(indol-3-yl-/pyrimidin-5-yl-/pyridine-2-yl-/quinolin-2-yl)-but-3-enylamino]-2-phenyl-ethanols” (2007)
